# Tests used:
# Type in all cases: functional
# [1] = system: Staphylococcus aureus; experiment: Antibacterial activity against ethidium bromide-resistant Staphylococcus aureus Mu50 after 24 hrs by broth microdilution method; settings: Mu50, 24 h
# Method in brief: (§1)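 Broth microdilution per CLSI in cation-adjusted Mueller-Hinton II broth, final inoculum approximately 5 × 10^5 CFU/ml. Plates were incubated aerobically at 35 to 37°C for 24 h. MIC was the lowest concentration giving no visible growth. Reserpine, where used, was at a final concentration of 20 μg/ml.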
# [2] = system: Staphylococcus aureus; experiment: Antibacterial activity against ethidium bromide-resistant Staphylococcus aureus BSA643 after 24 hrs by broth microdilution method; settings: BSA643, 24 h; method in brief: as §1
# [3] = system: Staphylococcus aureus; experiment: Antibacterial activity against […] Staphylococcus aureus ATCC 29213 after 24 hrs by broth microdilution method; settings: ATCC 29213, 24 h; method in brief: as §1
# [4] = system: Staphylococcus aureus; experiment: Antibacterial activity against ethidium bromide-resistant Staphylococcus aureus BSA678 after 24 hrs by broth microdilution method; settings: BSA678, 24 h; method in brief: as §1
# [5] = system: Staphylococcus aureus; experiment: Antibacterial activity against ethidium bromide-resistant Staphylococcus aureus Mu50 in presence of 20 ug/ml reserpine after 24 hrs by broth microdilution method; settings: Mu50, 24 h; method in brief: as §1
# [6] = system: Staphylococcus aureus; experiment: Antibacterial activity against […] Staphylococcus aureus ATCC 29213 in presence of 20 ug/ml reserpine after 24 hrs by broth microdilution method; settings: ATCC 29213, 24 h; method in brief: as §1
# [7] = system: Clostridioides difficile; experiment: Antibacterial activity against Clostridium difficile by agar dilution method
# Method in brief: (§2)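 Anaerobes by CLSI agar dilution on brucella agar with hemin, vitamin K and 5% laked sheep blood; inoculum from 24-h enriched blood agar colonies resuspended in brucella broth to 0.5 McFarland. Plates incubated anaerobically at 35–37°C for 48 h.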
# [8] = system: Acinetobacter baumannii; experiment: Antibacterial activity against Acinetobacter baumannii after 24 hrs by broth microdilution method
# Method in brief: (§3)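 CLSI broth microdilution in cation-adjusted Mueller-Hinton II broth, final inoculum about 5 × 10^5 CFU/ml for most strains; streptococci supplemented with 2–5% lysed horse blood, H. influenzae in Haemophilus test medium. Aerobic incubation at 35–37°C for 24 h; MIC = lowest concentration with no visible growth.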
# [9] = system: Enterobacter sp.; experiment: Antibacterial activity against Enterobacter sp.
# Method in brief: (§4)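 Aerobic isolates run by CLSI broth microdilution in cation-adjusted Mueller-Hinton II broth (streptococci plus 2–5% lysed horse blood), about 5 × 10^5 CFU/ml final; 24 h at 35–37°C aerobically; MIC read as lowest concentration without visible growth.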
# [10] = system: Cutibacterium acnes; experiment: Antibacterial activity against Propionibacterium acnes; method in brief: as §2
# [11] = system: Escherichia coli; experiment: Antibacterial activity against Escherichia coli after 24 hrs by broth microdilution method; method in brief: as §3
# [12] = system: Klebsiella pneumoniae; experiment: Antibacterial activity against Klebsiella pneumoniae; method in brief: as §4
# [13] = system: Bacteroides fragilis; experiment: Antibacterial activity against Bacteroides fragilis by agar dilution method; method in brief: as §2
# [14] = system: Peptostreptococcus sp.; experiment: Antibacterial activity against Peptostreptococcus sp. by agar dilution method; method in brief: as §2
# [15] = system: Haemophilus influenzae; experiment: Antibacterial activity against Haemophilus influenzae after 24 hrs by broth microdilution method; method in brief: as §3
# [16] = system: Moraxella catarrhalis; experiment: Antibacterial activity against Moraxella catarrhalis after 24 hrs by broth microdilution method; method in brief: as §3
# [17] = system: Staphylococcus aureus; experiment: Antibacterial activity against methicillin-susceptible Staphylococcus aureus after 24 hrs by broth microdilution method; method in brief: as §1
# [18] = system: Streptococcus pyogenes; experiment: Antibacterial activity against Streptococcus pyogenes; method in brief: as §4
# [19] = system: Streptococcus viridans; experiment: Antibacterial activity against Streptococcus viridans after 24 hrs by broth microdilution method; method in brief: as §3
# [20] = system: Enterococcus faecalis; experiment: Antibacterial activity against Enterococcus faecalis; method in brief: as §4
# [21] = system: Streptococcus pneumoniae; experiment: Antibacterial activity against Streptococcus pneumoniae by agar dilution method
# [22] = system: Enterococcus faecium; experiment: Antibacterial activity against Enterococcus faecium; method in brief: as §4
# [23] = system: Pseudomonas aeruginosa; experiment: Antibacterial activity against Pseudomonas aeruginosa after 24 hrs by broth microdilution method; method in brief: as §3
# [24] = system: Mycoplasmoides pneumoniae; experiment: Antibacterial activity against Mycoplasma pneumoniae after 24 hrs by broth microdilution method
# [25] = system: Staphylococcus aureus; experiment: Antibacterial activity against methicillin-resistant Staphylococcus aureus after 24 hrs by broth microdilution method; method in brief: as §1
# [26] = system: Neisseria meningitidis; experiment: Antibacterial activity against Neisseria meningitidis after 24 hrs by broth microdilution method; method in brief: as §3
# [27] = system: Legionella pneumophila; experiment: Antibacterial activity against Legionella pneumophila after 24 hrs by broth microdilution method
# [28] = system: Neisseria gonorrhoeae; experiment: Antibacterial activity against Neisseria gonorrhoeae after 24 hrs by broth microdilution method; method in brief: as §3
structure (smiles),measurement,setting,value
CO/N=C1\CN(c2nc3c(cc2F)c(=O)c(C(=O)O)cn3C2CC2)CC1CN (stereo not given) [GEMIFLOXACIN],MIC,[1],4 µg/mL
same,MIC,[2],32 µg/mL
same,MIC,[3],0.03 µg/mL
same,MIC,[4],64 µg/mL
CC[n+]1c(-c2ccccc2)c2cc(N)ccc2c2ccc(N)cc21.[Br-] [HOMIDIUM BROMIDE],MIC,[5],64 µg/mL
same,MIC,[1],64 µg/mL
same,MIC,[6],0.03 µg/mL
same,MIC,[2],16 µg/mL
same,MIC,[3],4 µg/mL
same,MIC,[4],4 µg/mL
C[C@@H](O)[C@H]1C(=O)N2C(C(=O)O)=C(SCCNC=N)C[C@H]12 [IMIPENEM ANHYDROUS],MIC50,[7],4 µg/mL
same,MIC90,[7],4 µg/mL
same,MIC50,[8],1 µg/mL
same,MIC90,[8],> 16 µg/mL
same,MIC50,[9],1 µg/mL
same,MIC90,[9],2 µg/mL
same,MIC50,[10],0.06 µg/mL
same,MIC90,[10],0.06 µg/mL
same,MIC50,[11],0.5 µg/mL
same,MIC90,[11],0.5 µg/mL
same,MIC50,[12],0.5 µg/mL
same,MIC90,[12],1 µg/mL
same,MIC50,[13],0.25 µg/mL
same,MIC90,[13],0.25 µg/mL
same,MIC50,[14],0.06 µg/mL
same,MIC90,[14],0.25 µg/mL
C[C@H]1COc2c(N3CCN(C)CC3)c(F)cc3c(=O)c(C(=O)O)cn1c23.C[C@H]1COc2c(N3CCN(C)CC3)c(F)cc3c(=O)c(C(=O)O)cn1c23.O [LEVOFLOXACIN],MIC50,[15],0.015 µg/mL
same,MIC90,[15],0.03 µg/mL
same,MIC50,[16],0.03 µg/mL
same,MIC90,[16],0.06 µg/mL
same,MIC50,[8],0.25 µg/mL
same,MIC90,[8],> 8 µg/mL
same,MIC50,[17],0.25 µg/mL
same,MIC90,[17],> 16 µg/mL
same,MIC50,[9],0.03 µg/mL
same,MIC90,[9],0.5 µg/mL
same,MIC50,[18],0.5 µg/mL
same,MIC90,[18],1 µg/mL
same,MIC50,[19],1 µg/mL
same,MIC90,[19],1 µg/mL
same,MIC50,[20],16 µg/mL
same,MIC90,[20],> 16 µg/mL
same,MIC50,[21],1 µg/mL
same,MIC90,[21],1 µg/mL
same,MIC50,[11],0.03 µg/mL
same,MIC50,[22],> 16 µg/mL
same,MIC90,[22],> 16 µg/mL
same,MIC50,[23],0.5 µg/mL
same,MIC90,[23],> 8 µg/mL
same,MIC50,[12],> 0.25 µg/mL
same,MIC90,[12],> 2 µg/mL
same,MIC,[24],0.5 µg/mL
same,MIC50,[25],16 µg/mL
same,MIC50,[26],≤ 0.12 µg/mL
same,MIC90,[26],≤ 0.12 µg/mL
same,MIC,[27],0.015 µg/mL
C[C@@H](O)[C@H]1C(=O)N2C(C(=O)O)=C(S[C@@H]3CN[C@H](C(=O)N(C)C)C3)[C@H](C)[C@H]12 [MEROPENEM],MIC50,[26],0.008 µg/mL
same,MIC90,[26],0.015 µg/mL
Cc1ncc([N+](=O)[O-])n1CCO [METRONIDAZOLE],MIC50,[7],0.5 µg/mL
same,MIC90,[7],0.5 µg/mL
same,MIC50,[10],> 64 µg/mL
same,MIC90,[10],> 64 µg/mL
CN(C)c1ccc(O)c2c1C[C@H]1C[C@H]3[C@H](N(C)C)C(O)=C(C(N)=O)C(=O)[C@@]3(O)C(O)=C1C2=O [MINOCYCLINE],MIC50,[26],0.12 µg/mL
same,MIC90,[26],0.12 µg/mL
Cc1onc(-c2ccccc2)c1C(=O)N[C@@H]1C(=O)N2[C@@H]1SC(C)(C)[C@@H]2C(=O)O [OXACILLIN],MIC50,[17],0.5 µg/mL
same,MIC90,[17],0.5 µg/mL
same,MIC50,[25],> 16 µg/mL
same,MIC90,[25],> 16 µg/mL
CN(C)[C@@H]1C(O)=C(C(N)=O)C(=O)[C@@]2(O)C(O)=C3C(=O)c4c(O)cccc4[C@@](C)(O)[C@H]3C[C@@H]12 [TETRACYCLINE],MIC50,[28],0.25 µg/mL
same,MIC90,[28],1 µg/mL

# — ChEMBL document CHEMBL1147099, “In vitro and in vivo antibacterial activities of heteroaryl isothiazolones against resistant gram-positive pathogens” (Antimicrob Agents Chemother, 2007)
